The results in this text go back to ChEMBL document CHEMBL4364256, “Design, synthesis and biological evaluation of antimicrobial diarylimine and -amine compounds targeting the interaction between the bacterial NusB and NusE proteins” (Eur J Med Chem, 2019).

Test [1] concerns Staphylococcus aureus. Description: microbe, parasite or virus in culture. Particulars: ATCC 29213, 20 h.
A further test relates to Acinetobacter baumannii. In words: Antimicrobial activity against Acinetobacter baumannii ATCC 19606 incubated for 20 hrs by microdilution method. It counts as functional. Particulars: ATCC 19606 = CIP 70.34 = JCM 6841, 20 h. The gist of the method:
(§1)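 Broth microdilution MIC testing done following CLSI guidelines.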

Another test relates to Enterococcus faecium. In words: Antimicrobial activity against Enterococcus faecium ATCC 19433 incubated for 20 hrs by microdilution method. The note with it: ATCC 19433, 20 h. It is filed as functional. The gist of the method:
as §1

The test system of test [2] is Staphylococcus aureus. In words: microbe, parasite or virus in culture. Particulars: ATCC 25923, 20 h.
The subject of another test is Pseudomonas aeruginosa. In words: Antimicrobial activity against Pseudomonas aeruginosa ATCC 27853 incubated for 20 hrs by microdilution method. It is filed as functional. The note with it: ATCC 27853, 20 h. In short, it runs like this: as §1
(In general: Broth dilution looks for growth in wells or tubes with falling amounts of substance.)

A short description of test [3]: microbe, parasite or virus in culture. Particulars: Enterobacter cloacae, ATCC 13047, 20 h.
In another test the test system is Streptococcus pneumoniae. Description: Antimicrobial activity against Streptococcus pneumoniae ATCC 49619 incubated for 20 hrs by microdilution method. It counts as functional. The note with it: ATCC 49619, 20 h. The gist of the method:
as §1

The subject of another test is Bacillus subtilis. In words: Inhibition of N-terminal LgBiT-fused Bacillus subtilis NusB expressed in Escherichia coli BL21(DE3)pLysS interaction with C- terminal SmBiT-fused Bacillus subtilis NusE expressed in Escherichia coli BL21(DE3)pLysS at 100 uM preincubated for 10 mins followed by NusE addition and measured after 10 mins by nano-glo luciferase assay relative to control. In short, it runs like this:
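NusB and NusE were mixed 1:1 at 1 µM in PBS, with compound at 100 µM. The read-out was percent inhibition of the NusB-NusE interaction.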

Structures are written as SMILES. Values after ≈ are worked out from the molar mass of the structure shown.

As for `CC(C)(C)c1cccc(/N=C/c2cc([N+](=O)[O-])ccc2O)c1`, the MIC against Staphylococcus aureus [1] was 16 µg/mL (≈ 53.6 µM); in the test on Acinetobacter baumannii it was 128 µg/mL (≈ 429 µM); in the test with Enterococcus faecium, over 256 µg/mL; against Staphylococcus aureus [2], 4 µg/mL (≈ 13.4 µM); with Pseudomonas aeruginosa, over 256 µg/mL; in test [3], over 256 µg/mL. This compound also returned an MIC against Streptococcus pneumoniae of 256 µg/mL (≈ 858 µM). Moreover, in the test on Bacillus subtilis, the inhibition (in general, the relative decrease from the control value, in per cent) turned out to be 51.3%.
Turning to `O=[N+]([O-])c1ccc(O)c(/C=N/c2ccc(O)cc2)c1`, the MIC was 8 µg/mL (≈ 31 µM) in the test with Staphylococcus aureus [1]; over 256 µg/mL in the test on Acinetobacter baumannii; over 256 µg/mL with Enterococcus faecium; 4 µg/mL (≈ 15.5 µM) against Staphylococcus aureus [2]; over 256 µg/mL in the test with Pseudomonas aeruginosa; over 256 µg/mL in test [3]. The compound further had an MIC with Streptococcus pneumoniae of 64 µg/mL (≈ 248 µM). Moreover, the inhibition with Bacillus subtilis was determined as 89.1%.
With `C#Cc1cccc(/N=C/c2cc(CC#N)ccc2O)c1`, the MIC is over 256 µg/mL against Staphylococcus aureus [1]; 64 µg/mL (≈ 246 µM) against Acinetobacter baumannii; over 256 µg/mL in the test with Enterococcus faecium; 256 µg/mL (≈ 983 µM) in the test with Staphylococcus aureus [2]; over 256 µg/mL against Pseudomonas aeruginosa; over 256 µg/mL in test [3]. The MIC in the test with Streptococcus pneumoniae is over 256 µg/mL. Also, the inhibition in the test with Bacillus subtilis is 49.9%.
For the compound `O=[N+]([O-])c1ccc(O)c(/C=N/c2cccc(C(F)(F)F)c2)c1`, the MIC against Staphylococcus aureus [1] is 64 µg/mL (≈ 206 µM); with Acinetobacter baumannii, 256 µg/mL (≈ 825 µM); against Enterococcus faecium it was over 256 µg/mL; against Staphylococcus aureus [2], 16 µg/mL (≈ 51.6 µM); against Pseudomonas aeruginosa, over 256 µg/mL; in test [3] it was 256 µg/mL (≈ 825 µM). In the test on Streptococcus pneumoniae, this compound came in with an MIC of 32 µg/mL (≈ 103 µM). Besides, in the test on Bacillus subtilis, the inhibition amounted to 56.2%.
Regarding `C#Cc1ccc(/N=C/c2cc([N+](=O)[O-])ccc2O)cc1`, the MIC is 16 µg/mL (≈ 60.1 µM) against Staphylococcus aureus [1]; over 256 µg/mL against Acinetobacter baumannii; 128 µg/mL (≈ 481 µM) with Enterococcus faecium; 4 µg/mL (≈ 15 µM) with Staphylococcus aureus [2]; over 256 µg/mL with Pseudomonas aeruginosa; over 256 µg/mL in test [3]. The same compound came in with an MIC in the test with Streptococcus pneumoniae of 64 µg/mL (≈ 240 µM). The compound further yielded an inhibition in the test with Bacillus subtilis of 76.3%.
For the compound `C#Cc1cccc(/N=C/c2cc(C(=O)OC)ccc2O)c1`, the MIC is over 256 µg/mL in the test on Staphylococcus aureus [1]; 64 µg/mL (≈ 229 µM) in the test on Acinetobacter baumannii; over 256 µg/mL with Enterococcus faecium; 128 µg/mL (≈ 458 µM) against Staphylococcus aureus [2]; 256 µg/mL (≈ 917 µM) against Pseudomonas aeruginosa; over 256 µg/mL in test [3]. This compound also had an MIC against Streptococcus pneumoniae of 128 µg/mL (≈ 458 µM). The compound further showed an inhibition with Bacillus subtilis of 41.4%.
Turning to `O=[N+]([O-])c1ccc(O)c(/C=N/c2cccc3ccccc23)c1`, the MIC is 16 µg/mL (≈ 54.7 µM) with Staphylococcus aureus [1]; 128 µg/mL (≈ 438 µM) in the test with Acinetobacter baumannii; over 256 µg/mL against Enterococcus faecium; 4 µg/mL (≈ 13.7 µM) in the test on Staphylococcus aureus [2]; over 256 µg/mL in the test on Pseudomonas aeruginosa; over 256 µg/mL in test [3]. Also, the MIC against Streptococcus pneumoniae was 32 µg/mL (≈ 109 µM). Besides, in the test on Bacillus subtilis, the inhibition turned out to be 43.4%.
With `C#Cc1cccc(/N=C/c2cc(F)ccc2O)c1`, the MIC is over 256 µg/mL in the test with Staphylococcus aureus [1]; 256 µg/mL (≈ 1070 µM) against Acinetobacter baumannii; over 256 µg/mL in the test with Enterococcus faecium; 256 µg/mL (≈ 1070 µM) in the test with Staphylococcus aureus [2]; 256 µg/mL (≈ 1070 µM) against Pseudomonas aeruginosa; over 256 µg/mL in test [3]. In the test with Streptococcus pneumoniae, the MIC came out at 256 µg/mL (≈ 1070 µM). This compound also registered an inhibition with Bacillus subtilis of 28.1%.
Regarding `C#Cc1cccc(/N=C/c2cc(Cl)cc(Cl)c2O)c1`, the MIC with Staphylococcus aureus [1] was 64 µg/mL (≈ 221 µM); against Acinetobacter baumannii it was 128 µg/mL (≈ 441 µM); against Enterococcus faecium, 256 µg/mL (≈ 882 µM); in the test on Staphylococcus aureus [2], 32 µg/mL (≈ 110 µM); in the test on Pseudomonas aeruginosa, over 256 µg/mL; in test [3], over 256 µg/mL. The compound also had an MIC in the test on Streptococcus pneumoniae of 8 µg/mL (≈ 27.6 µM). In the test on Bacillus subtilis, the inhibition stood at 54.2%.
As for `O=[N+]([O-])c1ccc(O)c(CNc2ccccc2)c1`, the MIC against Staphylococcus aureus [1] is 32 µg/mL (≈ 131 µM); against Acinetobacter baumannii it was 256 µg/mL (≈ 1050 µM); against Enterococcus faecium it was 128 µg/mL (≈ 524 µM); with Staphylococcus aureus [2], 16 µg/mL (≈ 65.5 µM); against Pseudomonas aeruginosa, over 256 µg/mL; in test [3], over 256 µg/mL. Moreover, the MIC in the test on Streptococcus pneumoniae is 64 µg/mL (≈ 262 µM). In addition, in the test with Bacillus subtilis, the inhibition was 4.6%.
As to `O=[N+]([O-])c1ccc(O)c(/C=N/c2cccc(O)c2)c1`, the MIC against Staphylococcus aureus [1] was 64 µg/mL (≈ 248 µM); against Acinetobacter baumannii it was over 256 µg/mL; with Enterococcus faecium, over 256 µg/mL; against Staphylococcus aureus [2] it was 16 µg/mL (≈ 62 µM); against Pseudomonas aeruginosa, over 256 µg/mL; in test [3] it was over 256 µg/mL. In addition, in the test with Streptococcus pneumoniae, the MIC came out at 256 µg/mL (≈ 991 µM). This compound had an inhibition with Bacillus subtilis of 96.3%.
In the case of `C#Cc1cccc(NCc2ccc([N+](=O)[O-])cc2O)c1`, the MIC with Staphylococcus aureus [1] was 8 µg/mL (≈ 29.8 µM); with Acinetobacter baumannii, 64 µg/mL (≈ 239 µM); against Enterococcus faecium it was 32 µg/mL (≈ 119 µM); in the test with Staphylococcus aureus [2] it was 8 µg/mL (≈ 29.8 µM); in the test with Pseudomonas aeruginosa it was over 256 µg/mL; in test [3], over 256 µg/mL. Besides, in the test with Streptococcus pneumoniae, the MIC is 16 µg/mL (≈ 59.6 µM). In the test with Bacillus subtilis, this compound showed an inhibition of 48.2%.
Consider `O=[N+]([O-])c1ccc(O)c(/C=N/c2ccc(Cl)cc2)c1`, for which the MIC in the test on Staphylococcus aureus [1] is 32 µg/mL (≈ 116 µM); against Acinetobacter baumannii, over 256 µg/mL; in the test on Enterococcus faecium it was 256 µg/mL (≈ 925 µM); against Staphylococcus aureus [2] it was 8 µg/mL (≈ 28.9 µM); with Pseudomonas aeruginosa, over 256 µg/mL; in test [3], over 256 µg/mL. This compound returned an MIC against Streptococcus pneumoniae of 64 µg/mL (≈ 231 µM). For the same compound, the inhibition in the test on Bacillus subtilis turned out to be 50%.
In the case of `C#Cc1cccc(NCc2ccccc2O)c1`, the MIC (with Staphylococcus aureus [1]; against Acinetobacter baumannii; with Enterococcus faecium; against Staphylococcus aureus [2]; in the test on Pseudomonas aeruginosa; in test [3]) was over 256 µg/mL each time. The same compound returned an MIC in the test on Streptococcus pneumoniae of over 256 µg/mL. In the test with Bacillus subtilis, the inhibition worked out at 20.3%.
As for `C#Cc1cccc(NCc2cc([N+](=O)[O-])ccc2OC)c1`, the MIC (against Staphylococcus aureus [1]; with Acinetobacter baumannii; against Enterococcus faecium; in the test with Staphylococcus aureus [2]; against Pseudomonas aeruginosa; in test [3]) was over 256 µg/mL each time. Also, the MIC in the test on Streptococcus pneumoniae is over 256 µg/mL. The same compound returned an inhibition in the test with Bacillus subtilis of 56.1%.
As to `O=[N+]([O-])c1ccc(O)c(/C=N/c2ccccc2C(F)(F)F)c1`, the MIC in the test with Staphylococcus aureus [1] was 16 µg/mL (≈ 51.6 µM); against Acinetobacter baumannii, over 256 µg/mL; in the test on Enterococcus faecium, 256 µg/mL (≈ 825 µM); in the test on Staphylococcus aureus [2], 8 µg/mL (≈ 25.8 µM); in the test on Pseudomonas aeruginosa, over 256 µg/mL; in test [3], over 256 µg/mL. For the same compound, in the test on Streptococcus pneumoniae, the MIC was 32 µg/mL (≈ 103 µM). The compound also displayed an inhibition with Bacillus subtilis of 53.1%.
Take `O=[N+]([O-])c1ccc(O)c(/C=N/c2ccc(C(F)(F)F)cc2)c1`: the MIC with Staphylococcus aureus [1] was 16 µg/mL (≈ 51.6 µM); against Acinetobacter baumannii it was 256 µg/mL (≈ 825 µM); against Enterococcus faecium it was 256 µg/mL (≈ 825 µM); against Staphylococcus aureus [2] it was 8 µg/mL (≈ 25.8 µM); in the test on Pseudomonas aeruginosa it was over 256 µg/mL; in test [3], over 256 µg/mL. Further, the MIC in the test on Streptococcus pneumoniae was determined as 16 µg/mL (≈ 51.6 µM). In the test on Bacillus subtilis, the inhibition came to 68.9%.
As to `C#Cc1cccc(/N=C/c2cc(O)ccc2[N+](=O)[O-])c1`, the MIC against Staphylococcus aureus [1] was 256 µg/mL (≈ 961 µM); against Acinetobacter baumannii, 256 µg/mL (≈ 961 µM); with Enterococcus faecium, over 256 µg/mL; in the test on Staphylococcus aureus [2], 256 µg/mL (≈ 961 µM); with Pseudomonas aeruginosa, over 256 µg/mL; in test [3], over 256 µg/mL. This compound had an MIC against Streptococcus pneumoniae of over 256 µg/mL. The compound also displayed an inhibition in the test with Bacillus subtilis of 52.2%.
Take `C#Cc1cccc(NCc2cc(CC#N)ccc2O)c1`: the MIC against Staphylococcus aureus [1] is 32 µg/mL (≈ 122 µM); against Acinetobacter baumannii, over 256 µg/mL; against Enterococcus faecium, 32 µg/mL (≈ 122 µM); in the test with Staphylococcus aureus [2], 64 µg/mL (≈ 244 µM); with Pseudomonas aeruginosa, over 256 µg/mL; in test [3] it was over 256 µg/mL. In the test on Streptococcus pneumoniae, this compound yielded an MIC of 8 µg/mL (≈ 30.5 µM). The inhibition in the test on Bacillus subtilis worked out at 44.7%.
Turning to `CO[C@H]1/C=C/O[C@@]2(C)Oc3c(C)c(O)c4c(O)c(c(/C=N/N5CCN(C)CC5)c(O)c4c3C2=O)NC(=O)/C(C)=C\C=C\[C@H](C)[C@H](O)[C@@H](C)[C@@H](O)[C@@H](C)[C@H](OC(C)=O)[C@@H]1C` [RIFAMPIN], the MIC in the test on Staphylococcus aureus [1] was 0.0125 µg/mL (≈ 0.0152 µM); in the test with Acinetobacter baumannii, 4 µg/mL (≈ 4.86 µM); with Enterococcus faecium, 2 µg/mL (≈ 2.43 µM); in the test on Staphylococcus aureus [2] it was 0.0125 µg/mL (≈ 0.0152 µM); in the test on Pseudomonas aeruginosa it was over 256 µg/mL; in test [3] it was over 256 µg/mL. In the test with Streptococcus pneumoniae, this compound registered an MIC of 0.0625 µg/mL (≈ 0.0759 µM).
